Bioassay records (PubChem BioAssay)
A selection: hits, their analogues and other compounds. The true share with any hit is near 2.3%.
TRPC6 inh – mouse TRPC6 channel inhibition. HEK293-TRPC6, membrane potential dye, ACh-evoked depolarization; hits give low values. B-score at 10 µM. 310,000 tested, 1.1% active;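 active = B-score under library mean minus 3 SD, initial fluorescence not abnormally high, positive integrated signal ratio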;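 note: B-score derived from integrated fluorescence ratio over the kinetic read; more negative B-score means stronger inhibition of depolarization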
TRPC4 PAM – TRPC4 (mouse) allosteric potentiation | 310,000 tested, 0.42% active | HEK293 TRPC4beta/mu-opioid, DAMGO EC20, Fluo-4 Ca2+ flux; hits give high values | Q9QUQ5 | AID 2227 | B-score at 10 µM;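 active = B-score of calcium response area above 5 SD of library B-scores, with initial fluorescence ratio within 5 SD of library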;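 note: B-score of integrated fluorescence ratio over time as area under calcium response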
TRPC4 block – TRPC4 (mouse) channel inhibition; Q9QUQ5; HEK293 TRPC4beta/mu-opioid, DAMGO-evoked Fluo4 calcium flux; hits give low values; B-score at 10 µM; 300,000 tested, 0.39% active; AID 2247;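 active = B-score over 3 SD under the library average, no early fluorescence shift, positive overall ratio signal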
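Assay system: HEK293 cells with stable TRPC4beta plus mu-opioid receptor expression. Dosing: single dose. Measured by: Fluo4 Ca2+ flux fluorescence. Also added: DAMGO in two steps, submaximal then maximal. Read-out: B score from integrated Fluo4 fluorescence ratio.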
TRPC6 activator – activators of mouse TRPC6 channel; Q61143; HEK293-TRPC6 membrane potential dye fluorescence; hits give high values; B-score at 10 µM; 310,000 tested, 0.13% active; AID 2550;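 active = B-score of the integrated fluorescence ratio above library mean plus 3 SD, and starting fluorescence ratio within library mean plus 5 SD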;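 note: higher score means more depolarization so channel activation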
TRPC4 act – opens the mouse TRPC4 cation channel. Q9QUQ5. HEK293 TRPC4beta/mu-opioid, Fluo4 calcium fluorescence; hits give high values. B-score at 10 µM. 310,000 tested, 0.49% active. AID 2237;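 active = B-score above 5 SD of library B-scores, and initial fluorescence ratio not above library mean plus 5 SD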;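 note: positive B-score marks a calcium rise read as TRPC4 activation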
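Technique: kinetic Fluo4 calcium fluorescence; Test system: TRPC4beta and mu-opioid receptor HEK293 stable cells; Measure: B-scored integrated calcium fluorescence ratio; Benchmarks: low control buffer alone, high control maximal DAMGO; Schedule: 45 min room-temperature Fluo4 loading, 110 s read.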
HEK293 TRPC6 ctr – parental HEK293 nonspecific activity of TRPC6 modulators; shares compounds with TRPC6 inh; membrane potential dye fluorescence; membrane potential signal change, % at 10 µM; 2,400 tested, 51% active;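 active = membrane potential signal moves up or down beyond 5 SD from buffer-only wells, on both duplicate plates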
HEK293 MPD ctr 2 – second counter-screen for TRPC6 modulators: effect in parental HEK293 cells; shares compounds with TRPC6 inh; membrane potential dye fluorescence; after compound, maximal acetylcholine stimulation; inhibition, % at 10 µM; 2,400 tested, 14% active; AID 488926;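 active = membrane potential signal drops by more than 5 SD from the mean control signal, in both duplicate plates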;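 note: plate controls were acetylcholine ECmax control wells for no effect and buffer only wells for full effect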
TRPC4/MOR mod – selectivity of TRPC6 modulators against mouse TRPC4; AID 488927; HEK293 TRPC4/mu-opioid, membrane potential fluorescence; shares compounds with TRPC6 inh; 2,400 tested, 69% active; percent change from control (negative = decrease, positive = increase), % at 10 µM;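 active = membrane potential signal moved up or down beyond 5 SD of buffer control wells, in both duplicate plates, actives on both sides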;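 note: plate controls were assay buffer wells for no effect and DAMGO maximal-effect wells for full effect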
TRPC4/MOR inh 2 – mouse TRPC4 off-target activity of TRPC6 modulators, second screen; 2,400 tested, 55% active; HEK293 TRPC4/mu-opioid, membrane potential dye fluorescence; stimulated with maximal-effect DAMGO; inhibition, % at 10 µM; AID 488928; shares compounds with TRPC6 inh;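 active = drop in membrane potential signal beyond 5 SD of the control wells in both duplicate plates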;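 note: TRPC4 counter screen for TRPC6 hits run under conditions tuned for TRPC6 not TRPC4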
TRPC6 inh conf – confirmation of mouse TRPC6 inhibitors. 3,300 tested, 43% active. shares compounds with TRPC6 inh. inhibition, % at 10 µM. HEK293-TRPC6, membrane potential dye, ACh-evoked depolarization;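 active = fluorescence ratio falls more than 5 SD below the full-stimulation control mean, in both duplicate runs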;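 note: integrated fluorescence ratio of peak minus minimum over baseline after agonist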
TRPC6 act conf – confirmation of mouse TRPC6 activators; shares compounds with TRPC6 inh; activation, % at 10 µM; HEK293-TRPC6 membrane potential dye fluorescence, FDSS; 2,800 tested, 11% active; AID 488961;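 active = ratio signal rise beyond 5 SD above unstimulated control wells' mean, seen in both duplicate runs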;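 note: plate controls were buffer EC0 wells for no effect and acetylcholine ECmax response for full effect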
An asterisk follows results filed as active; i = inactive; nt = no result shown.

SMILES	TRPC6 inh	TRPC4 PAM	TRPC4 block	TRPC6 activator	TRPC4 act	HEK293 TRPC6 ctr	HEK293 MPD ctr 2	TRPC4/MOR mod	TRPC4/MOR inh 2	TRPC6 inh conf	TRPC6 act conf
C/C(=N\NC(=O)c1ccccc1O)C1C(=O)c2ccccc2C1=O	-5.5*	i	i	i	i	i	i	-16%*	i	i	i
O=C(NNC(=O)c1ccc2[nH]c(=O)c(=O)[nH]c2c1)c1cccc(Br)c1	i	i	i	i	i	nt	nt	nt	nt	nt	nt
O=C1CNC(=S)N1C1CCCCCC1	i	i	i	i	i	nt	nt	nt	nt	nt	nt
Cn1cc(CN2CCN(c3ccccc3)CC2)c2ccccc21	-5.5*	i	i	i	i	i	i	12%*	43%*	i	i
COc1ccc(-c2coc3cc(OC)cc(O)c3c2=O)cc1	-8.6*	i	i	i	i	i	i	i	i	i	i
O=C1c2cnc3ncnn3c2CC2c3ccccc3CCN12 (stereo not given)	-5*	i	i	i	i	-105%*	i	-20%*	i	i	i
CC(=O)N1c2ccc(S(=O)(=O)NCCC(=O)Nc3ncccc3C)cc2CC1C (stereo not given)	i	i	i	i	i	nt	nt	nt	nt	nt	nt
COC(=O)c1cc2ccsc2n1Cc1cc(=O)n2ccccc2n1	-5.8*	i	i	i	i	i	i	8.5%*	i	56%*	i
CC1CCCCN1CCCNC(=O)CN1C(=O)c2cccnc2Oc2ccc(Cl)cc21 (stereo not given)	i	i	i	i	i	nt	nt	nt	nt	nt	nt
CN1CCN(c2ccc(NC(=O)c3ccc(Cl)cc3Cl)cc2)CC1	-5.9*	i	i	i	i	i	i	i	i	i	i
CCN(CC)c1ccc(C=C2C(=O)OC3(CCCCC3)OC2=O)cc1	i	i	i	59*	i	724%*	i	162%*	i	i	188%*
Cc1ccc(NC(=O)CSCC(=O)Nc2ccc(N3CCOCC3)c(Cl)c2)cc1	-5.7*	i	i	i	i	i	i	i	i	i	i
COc1cc(S(=O)(=O)N(C)C2CCCCC2)c(C)cc1C	i	i	i	i	i	nt	nt	nt	nt	nt	nt
CCOc1ccccc1NC(=O)COC(=O)C(CC)c1ccccc1 (stereo not given)	i	i	i	i	i	nt	nt	nt	nt	nt	nt
Cc1cccc2c1Sc1ccccc1CC2=O	i	i	i	i	i	nt	nt	nt	nt	nt	nt
CC(C)(C)NCCOCCOc1ccccc1-c1ccccc1	i	i	i	i	i	nt	nt	nt	nt	nt	nt
COc1ccc(C2NC(c3ccc(OC)cc3)C(c3ccccc3)C(=O)C2c2ccccc2)cc1 (stereo not given)	i	i	i	i	i	nt	nt	nt	nt	nt	nt
COc1ccccc1/C=C1\SC(=S)N(CCC(=O)N2CCN(C)CC2)C1=O	-5.3*	i	i	i	i	i	i	i	44%*	i	i
CCC1=[N+](C)c2cccc3cccc(c23)N1C	-6*	i	i	i	i	-344%*	i	-52%*	47%*	42%*	i
